Experimental data as given in ChEMBL document CHEMBL3045304, “Sesquiterpene lactones with potential use as natural herbicide models. 2. guaianolides” (2000).
Active and inactive are the calls of the source. The calls are words filed in the database; no cut-off is given here.

Experiments:
Lactuca sativa [1] = test: Inhibition of germination of Lactuca sativa cv. Roman (lettuce) at 0.1 mM or 1 mM after 5 days relative to untreated control; assay type: functional
In short: (§1)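 Lettuce and tomato seeds, 25 per dish on filter paper, received 5 mL test solution. Incubation was 5 days in the dark at 25 °C, with four replicates per concentration. Solutions were made at 10^-3 or 10^-4 M in 10 mM MES, diluted serially, and adjusted to pH 6.0. Parallel controls were run. Results are % difference from control.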

Allium cepa [2] = test: Inhibition of root length of Allium cepa cv. Valenciana (onion) at 0.1 mM or 1 mM after 5 days relative to untreated control; assay type: functional
Lepidium sativum [3] = test: Stimulation of hypocotyl length of Lepidium sativum at 0.1 mM or 1 mM after 5 days relative to untreated control; assay type: functional
Allium cepa [4] = test: Stimulation of hypocotyl length of Allium cepa cv. Valenciana (onion) at 0.1 mM or 1 mM after 5 days relative to untreated control; assay type: functional
Lactuca sativa [5] = test: Stimulation of germination of Lactuca sativa cv. Roman (lettuce) at 0.1 mM or 1 mM after 5 days relative to untreated control; assay type: functional; in short: as §1
Allium cepa [6] = test: Stimulation of root length of Allium cepa cv. Valenciana (onion) at 0.1 mM or 1 mM after 5 days relative to untreated control; assay type: functional
Allium cepa [7] = test: Inhibition of hypocotyl length of Allium cepa cv. Valenciana (onion) at 0.1 mM or 1 mM after 5 days relative to untreated control; assay type: functional
Triticum aestivum [8] = test: Stimulation of root length of Triticum aestivum cv. Cortex (wheat) at 0.1 mM or 1 mM after 5 days relative to untreated control; assay type: functional
In short: (§2)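 Wheat: 10 seeds per dish on filter paper with 5 mL test solution, 5 days in the dark at 25 °C, 10 replicates per concentration. Stock test solutions were 10^-3 or 10^-4 M in 10 mM MES, with lower levels made by dilution, all at pH 6.0. Parallel controls were run. Output is % difference from control.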

Solanum lycopersicum [9] = test: Inhibition of germination of Solanum lycopersicum cv. Tres Cantos (tomato) at 0.1 mM or 1 mM after 5 days relative to untreated control; assay type: functional; in short: as §1
Solanum lycopersicum [10] = test: Stimulation of root length of Solanum lycopersicum cv. Tres Cantos (tomato) at 0.1 mM or 1 mM after 5 days relative to untreated control; assay type: functional; in short: as §1
Triticum aestivum [11] = test: Stimulation of germination of Triticum aestivum cv. Cortex (wheat) at 0.1 mM or 1 mM after 5 days relative to untreated control; assay type: functional; in short: as §2
Lactuca sativa [12] = test: Inhibition of hypocotyl length of Lactuca sativa cv. Roman (lettuce) at 0.1 mM or 1 mM after 5 days relative to untreated control; assay type: functional; in short: as §1
Lepidium sativum [13] = test: Inhibition of germination of Lepidium sativum at 0.1 mM or 1 mM after 5 days relative to untreated control; assay type: functional
Lactuca sativa [14] = test: Stimulation of root length of Lactuca sativa cv. Roman (lettuce) at 0.1 mM or 1 mM after 5 days relative to untreated control; assay type: functional; in short: as §1
Lactuca sativa [15] = test: Stimulation of hypocotyl length of Lactuca sativa cv. Roman (lettuce) at 0.1 mM or 1 mM after 5 days relative to untreated control; assay type: functional; in short: as §1
Solanum lycopersicum [16] = test: Inhibition of hypocotyl length of Solanum lycopersicum cv. Tres Cantos (tomato) at 0.1 mM or 1 mM after 5 days relative to untreated control; assay type: functional; in short: as §1
Solanum lycopersicum [17] = test: Inhibition of root length of Solanum lycopersicum cv. Tres Cantos (tomato) at 0.1 mM or 1 mM after 5 days relative to untreated control; assay type: functional; in short: as §1
Lepidium sativum [18] = test: Inhibition of hypocotyl length of Lepidium sativum at 0.1 mM or 1 mM after 4 days relative to untreated control
Lepidium sativum [19] = test: Inhibition of germination of Lepidium sativum at 0.1 mM or 1 mM after 4 days relative to untreated control; set-up: scale not given: the % may be the effect or the level left
Allium cepa [20] = test: Inhibition of germination of Allium cepa cv. Valenciana (onion) at 0.1 mM or 1 mM after 5 days relative to untreated control; assay type: functional
Triticum aestivum [21] = test: Inhibition of hypocotyl length of Triticum aestivum cv. Cortex (wheat) at 0.1 mM or 1 mM after 5 days relative to untreated control; assay type: functional; in short: as §2
Lactuca sativa [22] = test: Inhibition of root length of Lactuca sativa cv. Roman (lettuce) at 0.1 mM or 1 mM after 5 days relative to untreated control; assay type: functional; in short: as §1
Triticum aestivum [23] = test: Inhibition of root length of Triticum aestivum cv. Cortex (wheat) at 0.1 mM or 1 mM after 5 days relative to untreated control; assay type: functional; in short: as §2
Triticum aestivum [24] = test: Inhibition of germination of Triticum aestivum cv. Cortex (wheat) at 0.1 mM or 1 mM after 5 days relative to untreated control; assay type: functional; in short: as §2
Solanum lycopersicum [25] = test: Stimulation of germination of Solanum lycopersicum cv. Tres Cantos (tomato) at 0.1 mM or 1 mM after 5 days relative to untreated control; assay type: functional; in short: as §1
Lepidium sativum [26] = test: Stimulation of root length of Lepidium sativum at 0.1 mM or 1 mM after 5 days relative to untreated control; assay type: functional
Lepidium sativum [27] = test: Inhibition of root length of Lepidium sativum at 0.1 mM or 1 mM after 4 days relative to untreated control
Solanum lycopersicum [28] = test: Stimulation of hypocotyl length of Solanum lycopersicum cv. Tres Cantos (tomato) at 0.1 mM or 1 mM after 5 days relative to untreated control; assay type: functional; in short: as §1
Allium cepa [29] = test: Stimulation of germination of Allium cepa cv. Valenciana (onion) at 0.1 mM or 1 mM after 5 days relative to untreated control; assay type: functional
Triticum aestivum [30] = test: Stimulation of hypocotyl length of Triticum aestivum cv. Cortex (wheat) at 0.1 mM or 1 mM after 5 days relative to untreated control; assay type: functional; in short: as §2
Allium cepa [31] = test: Stimulation of root length of Allium cepa cv. Valenciana (onion) at 0.1 mM or 1 mM after 7 days relative to untreated control
Allium cepa [32] = test: Inhibition of hypocotyl length of Allium cepa cv. Valenciana (onion) at 0.1 mM or 1 mM after 7 days relative to untreated control
Allium cepa [33] = test: Stimulation of germination of Allium cepa cv. Valenciana (onion) at 0.1 mM or 1 mM after 7 days relative to untreated control
Allium cepa [34] = test: Stimulation of hypocotyl length of Allium cepa cv. Valenciana (onion) at 0.1 mM or 1 mM after 7 days relative to untreated control

Row | Structure (SMILES) | inhibition (Lactuca sativa [1]) | inhibition (INH) (Allium cepa [2]) | Activity (Lepidium sativum [3]) | Activity (Allium cepa [4]) | Activity (Lactuca sativa [5]) | Activity (Triticum aestivum [8]) | Activity (Solanum lycopersicum [10]) | Activity (Triticum aestivum [11]) | inhibition (INH) (Lepidium sativum [13]) | Activity (Lactuca sativa [14]) | Activity (Lactuca sativa [15]) | inhibition (INH) (Solanum lycopersicum [17]) | Activity (Lepidium sativum [19]) | inhibition (INH) (Triticum aestivum [21]) | inhibition (INH) (Lactuca sativa [22]) | Activity (Solanum lycopersicum [25]) | Activity (Lepidium sativum [26]) | inhibition (INH) (Lepidium sativum [27]) | Activity (Solanum lycopersicum [28]) | Activity (Triticum aestivum [30]) | other results
1 | C=C1C(=O)O[C@H]2[C@H]1CCC(=C)[C@@H]1CCC(=C)[C@@]12O | inactive | 20% | >=20% | <20% | inactive | inactive | <20% | inactive | <20% | 20% | inactive | <20% | <20% | <20% | 20% | inactive | >=20% | >=20% | inactive | <20% | Activity (Allium cepa [6]): 20%; inhibition (INH) (Allium cepa [7]): <20%; inhibition (Solanum lycopersicum [9]): inactive; inhibition (Lactuca sativa [12]): inactive; inhibition (Solanum lycopersicum [16]): inactive; inhibition (INH) (Lepidium sativum [18]): >=20%; inhibition (Allium cepa [20]): inactive; inhibition (Triticum aestivum [23]): inactive; inhibition (Triticum aestivum [24]): inactive; Activity (Allium cepa [29]): inactive
2 | C=C1C(=O)C[C@H]2C(=C)CC[C@H]3C(=C)C(=O)O[C@@H]3[C@@H]12 [DEHYDROZALUZANIN C] |  | >40% | >40% | >40% | >40% | >40% | >40% | >40% | >40% | >40% | >40% | >40% | >40% | >40% | >40% | >40% | >40% | >40% | >40% | >40% | inhibition (INH) (Lactuca sativa [1]): >40%; Activity (Allium cepa [6]): >40%; inhibition (INH) (Allium cepa [7]): >40%; inhibition (INH) (Solanum lycopersicum [9]): >40%; inhibition (INH) (Lactuca sativa [12]): >40%; inhibition (INH) (Solanum lycopersicum [16]): >40%; inhibition (INH) (Lepidium sativum [18]): >40%; inhibition (INH) (Allium cepa [20]): >40%; inhibition (INH) (Triticum aestivum [23]): >40%; inhibition (INH) (Triticum aestivum [24]): >40%; Activity (Allium cepa [29]): >40%
3 | C=C1[C@@H]2[C@H]3OC(=O)C(=C)[C@@H]3CCC(=C)[C@@H]2C[C@@H]1O [ZALUZANIN C] | inactive |  | inactive |  | inactive | 20% | <20% | <20% | <20% | 20% | 20% | <20% | <20% | 20% | 20% | inactive | <20% | <20% | inactive | 20% | inhibition (Allium cepa [2]): inactive; Activity (Allium cepa [31]): inactive; inhibition (Solanum lycopersicum [9]): inactive; inhibition (INH) (Lactuca sativa [12]): 20%; inhibition (Solanum lycopersicum [16]): inactive; inhibition (Lepidium sativum [18]): inactive; inhibition (Allium cepa [20]): inactive; inhibition (INH) (Triticum aestivum [23]): 20%; inhibition (INH) (Triticum aestivum [24]): <20%; inhibition (Allium cepa [32]): inactive; Activity (Allium cepa [33]): inactive; Activity (Allium cepa [34]): inactive
